Data taken from ChEMBL document CHEMBL2385029, “Cytotoxic activities of substituted 3-(3,4,5-trimethoxybenzylidene)-1,3-dihydroindol-2-ones and studies on their mechanisms of action” (Eur J Med Chem, 2013).
Calls of active or inactive are those of the source. The rule behind the calls is not given here.

Key:
[1] = Cytotoxicity against human melanoma cells after 48 hrs; assay type: functional; conditions: Melanoma cell
[2] = Inhibition of bovine brain tubulin assembly after 20 mins
[3] = biological target: T1, NADPH oxidase 4 (Homo sapiens) (UniProt Q9NPH5); experiment: Inhibition of NOX4 in human B1647 cells assessed as reduction of ROS production after 20 mins by DCFH-DA fluorescence assay; assay type: cell-based; conditions: in the assay text read “after 30 mins” for “after 20 mins”
T1 sequence (whole entry): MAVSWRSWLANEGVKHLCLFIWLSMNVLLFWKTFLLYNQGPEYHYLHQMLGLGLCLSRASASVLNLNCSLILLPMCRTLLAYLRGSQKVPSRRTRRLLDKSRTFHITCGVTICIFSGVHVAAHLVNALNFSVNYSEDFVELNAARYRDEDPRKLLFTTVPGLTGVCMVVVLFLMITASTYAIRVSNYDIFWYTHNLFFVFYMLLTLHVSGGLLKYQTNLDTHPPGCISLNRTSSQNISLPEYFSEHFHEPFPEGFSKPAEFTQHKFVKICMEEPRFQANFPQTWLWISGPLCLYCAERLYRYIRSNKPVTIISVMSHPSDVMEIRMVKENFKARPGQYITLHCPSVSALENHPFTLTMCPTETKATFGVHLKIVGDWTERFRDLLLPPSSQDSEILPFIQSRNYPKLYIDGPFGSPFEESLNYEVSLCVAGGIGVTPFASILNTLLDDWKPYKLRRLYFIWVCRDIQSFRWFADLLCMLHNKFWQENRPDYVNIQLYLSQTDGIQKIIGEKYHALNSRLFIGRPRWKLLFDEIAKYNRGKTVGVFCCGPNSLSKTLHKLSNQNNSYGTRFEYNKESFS
Procedure, shortened: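 B1647 cells given compound (DMSO) at 5 or 10 µM for 30 min, then at 1 × 10⁶/mL washed twice in PBS and loaded with 5 µM DCFH-DA for 20 min at 37 °C. DCF fluorescence read in multiwell plate; four independent experiments.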

[4] = Cytotoxicity against human leukemia cells after 48 hrs; assay type: functional; conditions: Leukemia cell
[5] = Cytotoxicity against human renal cancer cells after 48 hrs; assay type: functional; conditions: Cancer cell lines
[6] = biological target: T1, NADPH oxidase 4 (Homo sapiens); experiment: Inhibition of NOX4 in human nox2 silenced B1647 cells assessed as reduction of ROS production at 50 nM after 20 mins by DCFH-DA fluorescence assay; assay type: cell-based; conditions: 5 or 10 uM, in the assay text read “at 5 or 10 uM after 30 mins” for “at 50 nM after 20 mins”
Procedure, shortened: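 B1647 cells nucleofected with Nox2 siRNA or scrambled siRNA (final 50 nM), used after 24–48 h. Compound treatment for 30 min, then 5 µM DCFH-DA loading for 20 min at 37 °C and DCF fluorescence read. Scrambled cells served as control.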

[7] = Cytotoxicity against human ovarian cancer cells after 48 hrs; assay type: functional; conditions: Cancer cell lines
Procedure, shortened: (§1)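 NCI 60-cell panel, values averaged per subpanel. Compounds were dissolved in DMSO and first screened at a single 10⁻⁵ M dose. Active ones then went to five concentrations at ten-fold dilutions, top 10⁻⁴ M (10⁻³ M for some), with 48 h exposure.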

[8] = Cytotoxicity against human NSCLC cells after 48 hrs; assay type: functional; procedure, shortened: as §1
[9] = Cytotoxicity against human prostate cancer cells after 48 hrs; assay type: functional; conditions: Cancer cell lines; procedure, shortened: as §1
[10] = Cytotoxicity against human breast cancer cells after 48 hrs; assay type: functional; conditions: Cancer cell lines; procedure, shortened: as §1
B1647 = experiment: Cytotoxicity against human B1647 cells at 5 to 10 uM after 24 hrs by MTT assay; assay type: functional, cell-based
Procedure, shortened: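 B1647 human AML cells grown in IMDM with 5% human serum (37 °C, 5% CO2); 10⁶ cells per well in 1 mL exposed to 5 or 10 µM compound (DMSO) for 24 h. MTT 0.5 mg/mL added for 4 h at 37 °C, formazan dissolved overnight in 10% SDS/0.01 M HCl, A570 read. Four independent experiments.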

[11] = Inhibition of nox4 expression in human B1647 cells at 10 uM after 24 hrs by Western blot analysis relative to control; assay type: functional
Procedure, shortened: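 B1647 cells treated 24 h at 10 µM. Lysates (40 µg protein per lane) run on 10% SDS-PAGE and transferred to nitrocellulose. Blots probed with anti-Nox4, with β-tubulin as loading control, and detected by chemiluminescence. Bands quantified by densitometry in arbitrary units relative to control; three independent experiments.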

[12] = Cytotoxicity against human CNS cancer cells after 48 hrs; assay type: functional; conditions: Cancer cell lines; procedure, shortened: as §1
[13] = Cytotoxicity against human colon cancer cells after 48 hrs; assay type: functional; conditions: Cancer cell lines; procedure, shortened: as §1
Bos taurus = species on record: Bos taurus; experiment: Displacement of [3H]colchicine from bovine brain tubulin at 5 uM after 10 mins
[14] = read-out: LC50 (the source's name)

## COc1cc(/C=C2/C(=O)Nc3cc(C)c(O)cc32)cc(OC)c1OC
[1]
  GI50: 3.6 µM
  TGI: 16.6 µM
[1]; [14]
  CC50: 53.7 µM
[2]
  IC50: > 20 µM
[3]
  inhibition: Dose-dependent effect
[4]
  GI50: 1.8 µM
[4]; [14]
  CC50: 70.8 µM
[5]
  GI50: 7.1 µM
  LC50: 66.1 µM
  TGI: 25.1 µM
[6]
  inhibition: Active
[7]
  GI50: 7.1 µM
  TGI: 37.1 µM
[7]; [14]
  CC50: 87.1 µM
[8]
  GI50: 5.7 µM
  TGI: 31.6 µM
[8]; [14]
  CC50: 79.4 µM
[9]
  GI50: 3.9 µM
  TGI: 30.9 µM
[9]; [14]
  CC50: 91.2 µM
[10]
  GI50: 2.5 µM
  LC50: 74.1 µM
  TGI: 14.4 µM
B1647
  Activity: Active
[11]
  fold change (FC): 0.64
[12]
  GI50: 5.2 µM
  LC50: 85.1 µM
  TGI: 25.7 µM
[13]
  GI50: 4 µM
  LC50: 53.7 µM
  TGI: 18.2 µM

## COc1cc(/N=C2\C(=O)N(Cc3ccccc3)c3ccccc32)cc(OC)c1OC
[2]
  IC50: 3.3 µM
Bos taurus
  inhibition: 31%

## COc1ccc2c(c1)/C(=C\c1cc(OC)c(OC)c(OC)c1)C(=O)N2
[2]
  IC50: 6.1 µM
Bos taurus
  inhibition: 35%
